Entries after “also recorded” stand apart in the source; their conditions may differ.
Key:
KDM4A = target: T1, KDM4A (Homo sapiens, UniProt O75164); test: AlphaLISA demethylase assay, KDM4A; type: biochemical
T1 sequence (O75164 1-359 limits assumed): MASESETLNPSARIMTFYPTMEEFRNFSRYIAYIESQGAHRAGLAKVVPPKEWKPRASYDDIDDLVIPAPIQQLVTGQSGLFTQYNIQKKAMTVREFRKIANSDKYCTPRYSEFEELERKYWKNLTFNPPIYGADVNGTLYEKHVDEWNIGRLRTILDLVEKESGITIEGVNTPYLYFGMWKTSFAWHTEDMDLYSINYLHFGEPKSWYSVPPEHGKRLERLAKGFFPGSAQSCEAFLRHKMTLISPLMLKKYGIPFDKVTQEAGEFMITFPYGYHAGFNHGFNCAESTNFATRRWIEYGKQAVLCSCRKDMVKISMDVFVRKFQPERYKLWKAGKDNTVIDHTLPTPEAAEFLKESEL

PAMPA permeability assay = type: in vitro ADME; conditions: pH 7.4
KDM5A(1−739)ΔAP = target: T2, KDM5A(1−739)ΔAP (Homo sapiens, UniProt P29375, DEL88-347); test: Promega Succinate-Glo demethylase assay; type: biochemical; conditions: for reversibility of inhibition after buffer exchange / dialysis: [E] = 5 μM, initial [I] = 100 μM, four times of buffer exchange; for dependence of inhibition of KDM5A on αKG concentration: three αKG concentrations (10, 100, 1000 μM), 20 min preincubation; for effect of preincubation with KDM5A on inhibition potency: with or without incubation for 20 min
T2 sequence (P29375 with tags, fused parts or gaps DEL88-347 limits assumed): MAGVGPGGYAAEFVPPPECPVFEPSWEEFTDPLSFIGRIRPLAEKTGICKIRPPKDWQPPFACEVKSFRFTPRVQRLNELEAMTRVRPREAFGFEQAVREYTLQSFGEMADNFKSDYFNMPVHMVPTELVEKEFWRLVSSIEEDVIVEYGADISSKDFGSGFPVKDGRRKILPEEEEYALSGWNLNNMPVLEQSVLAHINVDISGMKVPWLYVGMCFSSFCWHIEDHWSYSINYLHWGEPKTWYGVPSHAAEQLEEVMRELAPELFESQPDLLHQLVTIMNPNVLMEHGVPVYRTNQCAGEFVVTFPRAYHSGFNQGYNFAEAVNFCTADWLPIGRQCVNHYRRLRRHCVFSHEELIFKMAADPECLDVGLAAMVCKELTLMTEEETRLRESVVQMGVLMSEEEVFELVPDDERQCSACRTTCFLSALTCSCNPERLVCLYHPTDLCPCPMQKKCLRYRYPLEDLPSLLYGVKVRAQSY
Procedure, shortened: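 Succinate-Glo assay: KDM5A(1−739)ΔAP (0.8 μM) was preincubated 20 min with 2-fold serial dilutions of test compound. Reactions were started with αKG (10, 100 or 1000 μM) plus H3(1−24)K4me3 peptide (60 μM), in 10 μM (NH4)2Fe(SO4)2, 100 μM ascorbate, 50 mM HEPES pH 8.0 and 5% DMSO. They ran 10 min at ambient temperature (n = 3), then succinate detection reagents were added. IC50 came from a four-parameter fit.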

KDM5B [1] = test: AlphaLISA demethylase assay, KDM5B; type: biochemical, human; conditions: AlphaLISA IC50 values; recombinant catalytic domains, same enzyme concentration
BT474 cells [2] = test: IncuCyte live cell proliferation, BT474; type: cell-based, human
Procedure, shortened: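 BT474 cells were treated with test compound. Growth was followed by live-cell imaging every 4 h over 300 h, with percent confluence as the read-out.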

KDM5A = test: ESI mass spectrometry of KDM5A with inhibitors; type: binding, human; conditions: KDM5A 50 μM, inhibitor 0.5 mM, 30 min, ambient temperature
MDA-MB-231 = test: Bright-field microscopy of live cells, MDA-MB-231; type: cell-based, human; conditions: MDA-MB-231, 24 h; N73: between 5 and 10 μM
MCF7 = test: Bright-field microscopy of live cells, MCF7; type: cell-based, human; conditions: MCF7, 24 h; N73: between 5 and 10 μM
HEK293T = test: Bright-field microscopy of live cells, HEK293T; type: cell-based, human; conditions: 24 h, N73: between 5 and 10 μM
K562 cells = conditions: 10 nM; cited from earlier work
MCF7 cells [3] = test: Western blot of histone methylation levels in MCF7 cells; type: cell-based, human
Procedure, shortened: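 MCF7 cells were treated with test compound at the indicated concentrations, or 0.1% DMSO, for 30 or 48 h. Total cell lysates were analysed by Western blot with histone methylation antibodies.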

BT474 cells [4] = test: Cellular H3K4me3 level in BT474 cells; type: cell-based, human
BT474 cells [5] = test: Cellular extract experiment, BT474 cells; type: in vitro ADME, human
[6] = Stability in culture media; type: in vitro ADME; conditions: after 24 h
MCF7 cells [7] = test: Real-time RT-PCR of KDM5 target genes in MCF7 cells; type: cell-based, human; conditions: MCF7, 1 μM for 2 days
KDM5B [8] = conditions: cited from earlier work
KDM5A catalytic domain = test: Isothermal titration calorimetry, binding to KDM5A catalytic domain; design: species or system human; conditions: ITC
Procedure, shortened: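 Binding was measured by isothermal titration calorimetry with the KDM5A(1−588)ΔAP catalytic-domain construct (internal ARID and PHD1 deleted). KD was the read-out.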

SMILES: Nc1cccc(C(OCCN2CCCCC2)c2cc3nccc(C(=O)O)c3s2)c1 (stereo not drawn) [N70, 2-((3-aminophenyl)(2-(piperidin-1-yl)ethoxy)-methyl)thieno[3,2-b]pyridine-7-carboxylic acid]
- inhibition constants against KDM4A, N70 compared with N71 (KDM4A): about the same
- Papp at 30 min, 0.05 mM (PAMPA permeability assay): 100 to 1000 nm/s
- reversibility of inhibition after buffer exchange / dialysis (KDM5A(1−739)ΔAP): could be reversed after dialysis; also recorded: removes the noncovalent modifying N70 from solution; also recorded: enzyme activity could be restored after buffer exchange
- dependence of inhibition of KDM5A on αKG concentration (KDM5A(1−739)ΔAP): αKG-competitive inhibition; also recorded: dependent on αKG concentration
- effect of preincubation with KDM5A on inhibition potency (KDM5A(1−739)ΔAP): insensitive
- selectivity for KDM5B over KDM4A (KDM5B [1]): 7−8 fold

SMILES: CC(C)OC(=O)c1ccnc2cc(C(OCCN3CCCCC3)c3cccc(N)c3)sc12 (stereo not drawn) [SI-5, Isopropyl 2-((3-Aminophenyl)(2-(piperidin-1-yl)-ethoxy)methyl)thieno[3,2-b]pyridine-7-carboxylate]
- Papp at 30 min, 0.05 mM (PAMPA permeability assay): > 1000 nm/s
- growth inhibition (percent confluence) (BT474 cells [2]; BT474, highest concentration tested 28 μM): some growth inhibition at the highest concentration tested

SMILES: CN(C)C/C=C/C(=O)Nc1cccc(C(OCCN2CCCCC2)c2cc3nccc(C(=O)O)c3s2)c1 (stereo not drawn) [N71, (E)-2-((3-(4-(Dimethylamino)but-2-enamido)-phenyl)(2-(piperidin-1-yl)ethoxy)methyl)thieno[3,2-b]pyridine-7-carboxylic Acid]
- covalent modification of KDM5A enzyme by mass spectrometry (KDM5A): covalently modified KDM5A enzyme completely
- cell killing / effect on cell growth (MDA-MB-231): no effect on cell growth
- inhibition constants against KDM4A, N70 compared with N71 (KDM4A): about the same
- cell killing / effect on cell growth (MCF7): no effect on cell growth
- dependence of inhibition of KDM5A on enzyme concentration (KDM5A(1−739)ΔAP): dependent on enzyme concentration
- kinact/KI (KDM5A(1−739)ΔAP): ~8000 M⁻¹ s⁻¹
- IC50 value lower than that of N70 (KDM5A(1−739)ΔAP; 100 μM αKG concentration): ~ 50 fold
- reversibility of inhibition after buffer exchange / dialysis (KDM5A(1−739)ΔAP): persisted even after dialysis; also recorded: does not perturb N71 complex with KDM5A; also recorded: no effect on the inhibition
- dependence of inhibition of KDM5A on αKG concentration (KDM5A(1−739)ΔAP): no significant change to IC50 values with variation in αKG concentration; also recorded: did not appear to be sensitive to the αKG concentration
- effect of preincubation with KDM5A on inhibition potency (KDM5A(1−739)ΔAP): increased inhibition potency
- cell killing / effect on cell growth (HEK293T): no effect on cell growth

SMILES: CN(C)C/C=C/C(=O)Nc1cc2c(Nc3ccc(F)c(Cl)c3)ncnc2cc1O[C@H]1CCOC1 [Afatinib]
- cytotoxicity for EGFR expressing K562 cells (K562 cells): complete cytotoxicity

SMILES: CCOC(=O)CCNc1cc(N2CCc3ccccc3CC2)nc(-c2ccccn2)n1 [GSK-J4]
- overall levels of H3K4me3 or H3K27me3 (MCF7 cells [3]; MCF7, same conditions tested): influences little of the overall levels of H3K4me3 or H3K27me3

SMILES: CC(C)OC(=O)c1ccnc2cc(C(OCCN3CCCCC3)c3cccc(NC(=O)/C=C/CN(C)C)c3)sc12 (stereo not drawn) [N73, Isopropyl (E)-2-((3-(4-(Dimethylamino)but-2-enamido)phenyl)(2-(piperidin-1-yl)ethoxy)methyl)thieno[3,2-b]-pyridine-7-carboxylate]
- cellular H3K4me3 methylation levels (BT474 cells [4]; BT474, doses up to 5 μM, 48 h, immunocytochemistry): does not increase H3K4me3 level; also recorded: no impact on cellular H3K4me3 methylation levels
- cell killing / effect on cell growth (MDA-MB-231): noteworthy difference in cell killing
- Papp at 30 min, 0.05 mM (PAMPA permeability assay): 100 to 1000 nm/s
- cell killing / effect on cell growth (MCF7): noteworthy difference in cell killing
- intracellular esterase-mediated conversion of ester N73 to acid N71 (BT474 cells [5]; 24 h): appeared to be inefficient
- cell extract level of ester N73 relative to acid N71 (BT474 cells [5]; incubated 24 h, lysed): 100 fold
- remained unchanged in culture media [6]: Approximately 80%
- cell growth (percent confluence) (BT474 cells [2]; BT474, low doses, period of >12 days): do not affect cell growth
- cell killing / effect on cell growth (HEK293T): noteworthy difference in cell killing

SMILES: CCOC(=O)c1ccnc(CNCC(=O)N(CC)CCN(C)C)c1 [KDM5-C70]
- cellular H3K4me3 levels (MCF7 cells [3]; MCF7, 1 μM): increase in cellular H3K4me3 levels
- cellular H3K4me3 levels (BT474 cells [4]; BT474, 1 μM): increase in cellular H3K4me3 levels
- increase of expression of STING, MT1F, and MT1H (MCF7 cells [7]): up to 6 fold
- selectivity for the KDM5 family over KDM4A (KDM5B [8]): 10 ×

SMILES: CN1CCCC1CCOC(c1cc2nccc(C(=O)O)c2s1)c1ccccc1Cl (stereo not drawn) [N49, 2-((2-Chlorophenyl)(2-(1-methylpyrrolidin-2-yl)-ethoxy)methyl)thieno[3,2-b]pyridine-7-carboxylic Acid]
- difference in binding affinity (KD) to KDM5A between N46 and N49 (KDM5A catalytic domain): approximately 2 fold
- selectivity for KDM5B over KDM4A (KDM5B [1]): 7−8 fold
